Screening data from PubChem BioAssay.
TCR-CD3 inh: inhibitors of human TCR-CD3 interaction, primary screen, biochemical, fluorescence, TAMRA-labeled TCR probe | inhibition, % at 9.4 µM | 360,000 compounds, 0.37% hits | AID 651800, 2012;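 note: recombinant mutant TCR 2C K166C tagged with TAMRA read by polarization; 0% = receptor in buffer alone and 100% = receptor with positive control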
HTRA1 inhibitor: HTRA1 serine protease inhibitors, primary screen, biochemical, fluorescence polarization, HTS | AID 504803, 2011 | recombinant HTRA1, FP-rhodamine activity-based probe | inhibition, % at 5.96 µM | Q92743 | 340,000 compounds, 0.5% hits; in the data active = inhibition above about 36%;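 note: 0% = enzyme with DMSO and 100% = wells lacking enzyme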
SIAE primary: human SIAE inhibitors, primary screen, biochemical, fluorescence polarization, FP-Rh probe, 1536-well HTS. SIAE FP-Rh probe binding. inhibition, % at 9.66 µM. 370,000 compounds, 0.69% hits;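 active = inhibition above a cutoff: mean of compounds within the control limits plus 3 SD of those, cut at about 17% in these data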;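 note: 0% = plate median of compound wells and 100% = probe without SIAE protein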
Target sequence (Q9HAT2 whole entry, looked up): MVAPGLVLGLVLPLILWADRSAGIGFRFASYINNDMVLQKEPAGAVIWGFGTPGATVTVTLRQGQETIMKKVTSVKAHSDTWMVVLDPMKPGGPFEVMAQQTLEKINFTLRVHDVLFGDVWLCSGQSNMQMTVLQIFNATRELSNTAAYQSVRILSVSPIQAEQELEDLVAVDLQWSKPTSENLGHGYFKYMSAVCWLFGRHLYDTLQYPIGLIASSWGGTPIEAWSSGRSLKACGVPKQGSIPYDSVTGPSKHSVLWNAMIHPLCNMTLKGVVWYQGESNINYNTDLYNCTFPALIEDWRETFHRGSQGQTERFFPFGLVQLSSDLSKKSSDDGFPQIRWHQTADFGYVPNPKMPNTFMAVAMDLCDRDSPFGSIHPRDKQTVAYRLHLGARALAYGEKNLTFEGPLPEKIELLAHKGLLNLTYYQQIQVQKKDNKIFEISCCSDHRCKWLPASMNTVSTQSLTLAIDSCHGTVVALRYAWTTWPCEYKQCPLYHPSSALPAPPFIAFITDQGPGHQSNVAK
DAGLB inhibitor: DAGLB lipase inhibitors, primary screen, biochemical, fluorescence, HTS. Diacylglycerol lipase-beta (Homo sapiens), Q8NCG7. HEK293T DAGLB membrane lysate, EnzChek fluorogenic substrate. inhibition, % at 5.17 µM. 340,000 compounds, 0.059% hits. AID 504411, 2011; in the data active = inhibition above about 34%;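 note: 0% = enzyme with vehicle and 100% = wells lacking enzyme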
ABHD4 inh: ABHD4 inhibitors, primary screen, biochemical, fluorescence polarization, mouse; purified mABHD4, FP-Rh probe fluorescence polarization; inhibition, % at 8.92 µM; 370,000 compounds, 0.54% hits; AID 720543, 2013;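 active = inhibition exceeding the mean over every tested compound plus 3 SD, cut at about 30% in these data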;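 note: 0% = plate median of compound wells and 100% = S159A mutant with DMSO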
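Assay system: Wild-type mouse ABHD4 protein | Medium: HEPES pH 7.0 buffer, 150 mM NaCl, 0.01% Pluronic F-127 | Incubation: Enzyme–compound pre-incubation 45 min, then probe 60 min, both 25 °C | Technique: Fluorescence polarization with parallel and perpendicular emission, 525/598 nm | Evaluation: % inhibition of FP-Rh probe binding versus controls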
BSA TAMRA ctr: compounds interfering with TAMRA-BSA probe, counter-screen for TCR-CD3 interaction inhibitor project, biochemical, fluorescence, TAMRA-labeled BSA; TAMRA-labeled BSA probe fluorescence counterscreen; 1,200 compounds, 10% hits; shares compounds with TCR-CD3 inh; AID 652035, 2013; inhibition, % at 9.4 µM; in the data active = inhibition above about 23%;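 note: 0% = buffer low control and 100% = reference high control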
TCR-CD3 conf: TCR-CD3 interaction inhibitors, retest, confirmation, biochemical, fluorescence, TAMRA-labeled TCR probe | shares compounds with TCR-CD3 inh | TAMRA-labeled TCR probe fluorescence binding assay | inhibition, % at 9.4 µM | 1,200 compounds, 48% hits
An asterisk follows results filed as active; · = no result shown; ! = not active in a repeat. Hits are enriched below; roughly 1.5% of the tested compounds scored in any of these assays. Cut-off read from the data, not from the text of the source, unless noted: active = inhibition above about 19%; inactive = the rest.

SMILES | TCR-CD3 inh | HTRA1 inhibitor | SIAE primary | DAGLB inhibitor | ABHD4 inh | BSA TAMRA ctr | TCR-CD3 conf
Cn1cccc1CC(=O)NNC(=S)NC(=O)c1ccccc1Br | 28* | 7 | 4 | -1 | 10 | -4 | 16
COCCNc1oc(-c2ccc(Cl)cc2)nc1C#N | 19* | -1 | -6 | 0 | 3 | 0 | -1
Cc1nc2sc(C(=O)NC3CC3)c(N)c2c(C)c1Cl | · | · | 3 | · | 3 | · | ·
Cc1cccc(NC(=S)N/N=C/c2ccc3c(c2)OCO3)c1 | -5 | -7 | 7 | -4 | 0 | · | ·
CCC1CCCCN1c1nc(-c2ccncc2)nc2ccccc12 (configuration not stated) | 44* | -26 | -8 | -6 | -15 | 1 | -3
O=C(NN=C1CCCC1)c1ccccc1O | 23* | 13 | 8 | 0 | 7 | -15 | 15
COc1ccc2c(c1O)-c1ccccc1CCN(C)C2 | 0 | 2 | 11 | -4 | 5 | · | ·
O=C(NNC(=O)C1COc2ccccc2O1)c1ccccc1O (configuration not stated) | 29* | 21 | 7 | 2 | 6 | -12 | 25*
CN1C(=O)CC(C(=O)O)SC1=Nc1ccc(F)cc1 (configuration not stated) | -5 | 5 | -5 | 0 | -1 | · | ·
Cc1cccc(C)c1NC(=O)COC(=O)c1c2c(nc3ccccc13)/C(=C\c1ccc3c(c1)OCO3)CCC2 | 58* | -17 | 22* | -47 | 26 | 49* | 30*
N#Cc1ccc(S(=O)(=O)N2CCCc3nc(-c4ccc(Br)cc4)ccc32)cc1 | 0 | · | -4 | · | 2 | · | ·
COc1cc([N+](=O)[O-])cc(/C=N/NC(=O)c2cccnc2)c1O | 32* | 6 | 5 | 3 | 21 | -11 | 19*
CC1CCN(C(=O)c2ccccc2NS(=O)(=O)c2ccccc2)CC1 | 0 | -7 | -11 | 1 | 5 | · | ·
Cc1cc(Br)cn2c(Cc3ccccc3C(F)(F)F)c(-c3ccc(F)cc3)nc12 | -8 | · | -9 | · | -25 | · | ·
c1coc(CSSCc2ccco2)c1 | 20* | 22 | 2 | -3 | 28 | 4 | 6
Cc1ccc(-n2c(O)c(/C=N/NC(=O)C3COc4ccccc4O3)c3ccccc3c2=O)cc1 (configuration not stated) | 20* | 16 | 7 | 12 | 25 | -7 | 34*
Cc1cc(O)c(C(C)C)cc1N=Nc1ccccc1C(=O)O | -6 | 8 | 4 | 31 | 12 | · | ·
COc1ccc(C2C(C(=O)Nc3c(C)cccc3C)CCC(=O)N2c2ccc(OC)cc2)cc1 (configuration not stated) | · | · | 0 | · | 0 | · | ·
COc1ccc(-c2cc(C(F)(F)F)nc(N3CCN(C)CC3)n2)cc1OC | 1 | -2 | 1 | -3 | 4 | · | ·
CCN(CC)c1ccc(C(=O)NN)cc1 | -1 | -8 | 4 | -14 | 1 | · | ·
Cc1cn([C@H]2C[C@H](O)[C@@H](CNC(=O)CNC(=O)CN)O2)c(=O)[nH]c1=O | 0 | 10 | -1 | -2 | 1 | · | ·
COc1ccc(C(=O)C=CNNC(=O)c2ccc(Cl)cc2)cc1 | 22* | 31 | 5 | -1 | -2 | -3 | 24*
CCOC(=O)N1CCN(C(=O)C[C@@H]2C[C@@]3(C(=O)OCC)CCCC=C3N(Cc3ccco3)C2=O)CC1 | -4 | · | -3 | · | -6 | · | ·
CCOC(=O)C1CCCN(C(=O)c2cc(-c3ccco3)nc3ccccc23)C1 (configuration not stated) | 21* | 26 | 9 | 4 | 11 | -12 | 15
CCNc1ccc(C(=O)O)cc1N | 23* | 29 | 7 | 1 | 21 | 22 | 14
SMILES | TCR-CD3 inh | HTRA1 inhibitor | SIAE primary | DAGLB inhibitor | ABHD4 inh | BSA TAMRA ctr | TCR-CD3 conf
CCN(CC)S(=O)(=O)c1cccc(C(=O)N/N=C(\C)c2ccc(O)cc2O)c1 | 41* | 21 | 11 | 4 | 21 | -19 | 44*
COc1cc(C2NC(=O)CCC2[N+](=O)[O-])cc(OC)c1OC (configuration not stated) | 23* | -1 | -3 | -2 | -8 | -2 | -3
CC(C)C(=O)Nc1ccc(C(=O)NNC(=S)NC(=O)c2ccco2)cc1 | 33* | 4 | -1 | -1 | -1 | -1 | 36*
CCCCNC(=O)C[C@H]1C[C@@]2(C(=O)OC)C(=C[C@H](C(C)(C)C)O[C@@H]2C)N(CCC2=CCCCC2)C1=O | -2 | · | -1 | · | -2 | · | ·
COC(=O)C1CN(Cc2ccccc2)CCS(=O)(=O)N1Cc1ccccc1F (configuration not stated) | · | · | -1 | · | 1 | · | ·
O=C(NNC(=O)c1ccccc1F)c1cccc(-n2cccc2)c1 | 22* | 4 | -3 | -1 | 2 | 0 | 26*
COc1ccccc1C(=O)N1CCN(C(=O)[C@H](CCc2ccccc2)NC(=O)[C@H]2O[C@@H](n3cnc4c(N)ncnc43)[C@H](O)[C@@H]2O)CC1 | 1 | · | 1 | · | -3 | · | ·
CSc1nc(NCCOCCO)c2sc3nc(-c4ccco4)c4c(c3c2n1)CCC4 | 20* | -36 | 7 | 3 | 8 | -3 | 0
O=S(=O)(c1ccc(NC(=S)NCCC(c2ccccc2)c2ccccc2)cc1)N1CCOCC1 | 33* | -73 | -230 | 1 | -101 | 14 | 18
CC(=O)Nc1ccc(/C=N/NC(=O)c2cc(-c3ccco3)nc3ccccc23)cc1 | 2 | -26 | -75 | -2 | -49 | · | ·
O=C(CNS(=O)(=O)c1ccccc1)N1CCN(c2ncccn2)CC1 | · | · | -1 | · | 4 | · | ·
NNC(=O)c1nc[nH]c1C(=O)Nc1ccccc1[N+](=O)[O-] | 30* | -1 | 2 | -1 | -1 | -7 | 10
Nc1ccn([C@@H]2O[C@H](C(=O)N[C@H](Cc3ccccc3)C(=O)N3CCN(C(=O)N4CCOCC4)CC3)[C@@H](O)[C@H]2O)c(=O)n1 | 6 | · | 10 | · | 2 | · | ·
O=C(CCl)NNC(=O)c1c(O)c2ccccc2[nH]c1=O | 66* | 21 | 0 | 4 | -4 | -7 | 50*
CCCCN(C(=O)c1cccc(-n2cccc2)c1)c1c(N)n(CCCC)c(=O)[nH]c1=O | 39* | -10 | -2 | 2 | 0 | -9 | 10
